# Source: ChEMBL document CHEMBL1926642, “Relevance of the C-5 position to schweinfurthin induced cytotoxicity” (2011)
# What was measured:
# Type in all cases: functional
# RPMI-8226 = assay: Growth inhibition of human RPMI8226 cells after 48 hrs by sulforhodamine B assay; details: RPMI-8226, 48 h
# [1] = Growth inhibition of human Hs 578T cells after 48 hrs by sulforhodamine B assay
# T47D = assay: Growth inhibition of human T47D cells after 48 hrs by sulforhodamine B assay
# NCI-H460 = assay: Growth inhibition of human NCI-H460 cells after 48 hrs by sulforhodamine B assay; details: NCI-H460, 48 h
# OVCAR-4 = assay: Growth inhibition of human OVCAR4 cells after 48 hrs by sulforhodamine B assay; details: OVCAR-4, 48 h
# SK-MEL-2 = assay: Growth inhibition of human SK-MEL-2 cells after 48 hrs by sulforhodamine B assay; details: SK-MEL-2, 48 h
# HL-60(TB) = assay: Growth inhibition of human HL-60(TB) cells after 48 hrs by sulforhodamine B assay; details: HL-60, 48 h
# How it was run: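 Run in the NCI 60 cell-line screen as the full 5-dose assay that follows initial single-dose testing; GI50 is read from the dose series.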
# SF-295 = assay: Growth inhibition of human SF295 cells after 48 hrs by sulforhodamine B assay; details: SF-295, 48 h
# SK-OV-3 = assay: Growth inhibition of human SKOV3 cells after 48 hrs by sulforhodamine B assay; details: SK-OV-3, 48 h
# SK-MEL-5 = assay: Growth inhibition of human SK-MEL-5 cells after 48 hrs by sulforhodamine B assay; details: SK-MEL-5, 48 h
# HCT-15 = assay: Growth inhibition of human HCT15 cells after 48 hrs by sulforhodamine B assay; details: HCT-15, 48 h
# HCT-116 = assay: Growth inhibition of human HCT116 cells after 48 hrs by sulforhodamine B assay; details: HCT-116, 48 h
# TK-10 = assay: Growth inhibition of human TK10 cells after 48 hrs by sulforhodamine B assay; details: TK-10, 48 h
# KM12 = assay: Growth inhibition of human KM12 cells after 48 hrs by sulforhodamine B assay; details: KM12, 48 h
# IGROV-1 = assay: Growth inhibition of human IGROV1 cells after 48 hrs by sulforhodamine B assay; details: IGROV-1, 48 h
# HOP-62 = assay: Growth inhibition of human HOP62 cells after 48 hrs by sulforhodamine B assay; details: HOP-62, 48 h
# OVCAR-8 = assay: Growth inhibition of human OVCAR8 cells after 48 hrs by sulforhodamine B assay; details: OVCAR-8, 48 h
# UO-31 = assay: Growth inhibition of human UO31 cells after 48 hrs by sulforhodamine B assay; details: UO-31, 48 h
# EKVX = assay: Growth inhibition of human EKVX cells after 48 hrs by sulforhodamine B assay
# NCI-H226 = assay: Growth inhibition of human NCI-H226 cells after 48 hrs by sulforhodamine B assay; details: NCI-H226, 48 h
# OVCAR-3 = assay: Growth inhibition of human OVCAR3 cells after 48 hrs by sulforhodamine B assay; details: OVCAR-3, 48 h
# NCI-H23 = assay: Growth inhibition of human NCI-H23 cells after 48 hrs by sulforhodamine B assay; details: NCI-H23, 48 h
# NCI-H322M = assay: Growth inhibition of human NCI-H322M cells after 48 hrs by sulforhodamine B assay
# HCC 2998 = assay: Growth inhibition of human HCC2998 cells after 48 hrs by sulforhodamine B assay; details: HCC 2998, 48 h
# CCRF-CEM = assay: Growth inhibition of human CCRF-CEM cells after 48 hrs by sulforhodamine B assay
# MOLT-4 = assay: Growth inhibition of human MOLT4 cells after 48 hrs by sulforhodamine B assay; details: MOLT-4, 48 h
# SN12C = assay: Growth inhibition of human SN12C cells after 48 hrs by sulforhodamine B assay
# K562 = assay: Growth inhibition of human K562 cells after 48 hrs by sulforhodamine B assay; details: K562, 48 h
# U-251 = assay: Growth inhibition of human U251 cells after 48 hrs by sulforhodamine B assay; details: U-251, 48 h
# MDA-MB-231 = assay: Growth inhibition of human MDA-MB-231/ATCC cells after 48 hrs by sulforhodamine B assay; details: MDA-MB-231, 48 h
# CAKI-1 = assay: Growth inhibition of human Caki1 cells after 48 hrs by sulforhodamine B assay; details: CAKI-1, 48 h
# OVCAR-5 = assay: Growth inhibition of human OVCAR5 cells after 48 hrs by sulforhodamine B assay; details: OVCAR-5, 48 h
# [2] = read-out: pLC50 (the source's name) (converted)
structure (smiles),measurement,setting,value
COCOc1cc(/C=C/c2cc(C=O)c3c(c2)C[C@@H]2C(C)(C)[C@H](O)CC[C@@]2(C)O3)cc(OC)c1C/C=C(\C)CCC=C(C)C,GI50,RPMI-8226,1.17 µM
same,LC50,RPMI-8226,> 100 µM
same,TGI,RPMI-8226; read-out: pTGI (converted),> 100 µM
same,GI50,[1],1.74 µM
same,CC50,[1]; [2],> 100 µM
same,TGI,[1]; read-out: pTGI (converted),> 100 µM
same,GI50,T47D,13.5 µM
same,LC50,T47D,> 100 µM
same,TGI,T47D; read-out: pTGI (converted),> 100 µM
same,GI50,NCI-H460,5.89 µM
same,LC50 (concentration killing 50% of cells),NCI-H460,> 100 µM
same,TGI,NCI-H460; read-out: pTGI (converted),> 100 µM
same,GI50,OVCAR-4,6.92 µM
same,LC50,OVCAR-4,> 100 µM
same,TGI,OVCAR-4; read-out: pTGI (converted),> 100 µM
same,GI50,SK-MEL-2,12.9 µM
same,LC50,SK-MEL-2,> 100 µM
same,TGI,SK-MEL-2; read-out: pTGI (converted),> 100 µM
same,GI50,HL-60(TB),3.55 µM
same,CC50,HL-60(TB); [2],> 100 µM
same,TGI,HL-60(TB); read-out: pTGI (converted),60.3 µM
same,LC50,SF-295,> 100 µM
same,GI50,SF-295; read-out: GI50,1.2 µM
same,GI50,SF-295; read-out: pGI50 (converted),1.2 µM
same,TGI,SF-295; read-out: pTGI (converted),4.37 µM
same,GI50,SK-OV-3,41.7 µM
same,LC50,SK-OV-3,> 100 µM
same,TGI,SK-OV-3; read-out: pTGI (converted),> 100 µM
same,GI50,SK-MEL-5,7.24 µM
same,LC50,SK-MEL-5,58.9 µM
same,TGI,SK-MEL-5; read-out: pTGI (converted),22.9 µM
same,GI50,HCT-15,3.31 µM
same,LC50,HCT-15,> 100 µM
same,TGI,HCT-15; read-out: pTGI (converted),51.3 µM
same,GI50,HCT-116,6.61 µM
same,LC50,HCT-116,> 100 µM
same,TGI,HCT-116; read-out: pTGI (converted),35.5 µM
same,GI50,TK-10,25.1 µM
same,LC50,TK-10,> 100 µM
same,TGI,TK-10; read-out: pTGI (converted),> 100 µM
same,GI50,KM12,7.94 µM
same,LC50,KM12,> 100 µM
same,TGI,KM12; read-out: pTGI (converted),75.9 µM
same,GI50,IGROV-1,9.77 µM
same,LC50,IGROV-1,> 100 µM
same,TGI,IGROV-1; read-out: pTGI (converted),> 100 µM
same,GI50,HOP-62,4.9 µM
same,LC50,HOP-62,> 100 µM
same,TGI,HOP-62; read-out: pTGI (converted),> 100 µM
same,GI50,OVCAR-8,17 µM
same,LC50,OVCAR-8,> 100 µM
same,TGI,OVCAR-8; read-out: pTGI (converted),61.7 µM
same,GI50,UO-31,4.07 µM
same,LC50,UO-31,> 100 µM
same,TGI,UO-31; read-out: pTGI (converted),> 100 µM
same,GI50,EKVX,5.5 µM
same,LC50 (50% lethal concentration),EKVX,> 100 µM
same,TGI,EKVX; read-out: pTGI (converted),> 100 µM
same,GI50,NCI-H226,28.2 µM
same,LC50,NCI-H226,> 100 µM
same,TGI,NCI-H226; read-out: pTGI (converted),> 100 µM
same,GI50,OVCAR-3,27.5 µM
same,LC50,OVCAR-3,> 100 µM
same,TGI,OVCAR-3; read-out: pTGI (converted),> 100 µM
same,GI50,NCI-H23,11 µM
same,LC50,NCI-H23,> 100 µM
same,TGI,NCI-H23; read-out: pTGI (converted),> 100 µM
same,GI50,NCI-H322M,89.1 µM
same,LC50,NCI-H322M,> 100 µM
same,TGI,NCI-H322M; read-out: pTGI (converted),> 100 µM
same,GI50,HCC 2998,12.3 µM
same,LC50,HCC 2998,> 100 µM
same,TGI,HCC 2998; read-out: pTGI (converted),> 100 µM
same,GI50,CCRF-CEM,4.37 µM
same,LC50,CCRF-CEM,> 100 µM
same,TGI,CCRF-CEM; read-out: pTGI (converted),> 100 µM
same,GI50,MOLT-4,2.82 µM
same,LC50,MOLT-4,> 100 µM
same,TGI,MOLT-4; read-out: pTGI (converted),13.2 µM
same,GI50,SN12C,14.8 µM
same,LC50,SN12C,> 100 µM
same,TGI,SN12C; read-out: pTGI (converted),> 100 µM
same,GI50,K562,4.37 µM
same,LC50,K562,> 100 µM
same,TGI,K562; read-out: pTGI (converted),47.9 µM
same,GI50,U-251,1.74 µM
same,LC50,U-251,> 100 µM
same,TGI,U-251; read-out: pTGI (converted),60.3 µM
same,GI50,MDA-MB-231,3.39 µM
same,CC50,MDA-MB-231; [2],> 100 µM
same,TGI,MDA-MB-231; read-out: pTGI (converted),15.8 µM
same,GI50,CAKI-1,3.98 µM
same,LC50,CAKI-1,> 100 µM
same,TGI,CAKI-1; read-out: pTGI (converted),> 100 µM
same,GI50,OVCAR-5,11.7 µM
same,LC50,OVCAR-5,> 100 µM
same,TGI,OVCAR-5; read-out: pTGI (converted),> 100 µM
